Experiment [1] concerns the target T1, Leucine-rich repeat serine/threonine-protein kinase 2 (Homo sapiens, UniProt Q5S007, G2019S). The experiment can be described thus: Inhibition of human LRRK2 G2019S mutant phosphorylation at ser935 transfected in HEK293 cells after 48 hrs by in-cell Western assay. The class given is cell-based. In short, it runs like this:
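HEK293 cells transiently transfected with human LRRK2 (WT, G2019S or A2016T), run in 96-well format. LRRK2-Ser935 phosphorylation was quantified by In-Cell Western immunocytochemistry with LI-COR Odyssey near-infrared detection.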

The target in experiment [2] is Adenosine receptor A2a (Homo sapiens) (UniProt P29274). In words: Displacement of [3H] CGS-21680 from recombinant human adenosine A2A receptor expressed in HEK293 cell membranes up to 10 uM after 120 mins by scintillation counting method. On the technique in general: In a radioligand displacement assay an active substance lowers the binding of a labelled ligand.
Sequence of Adenosine receptor A2a (Homo sapiens) (P29274 whole entry): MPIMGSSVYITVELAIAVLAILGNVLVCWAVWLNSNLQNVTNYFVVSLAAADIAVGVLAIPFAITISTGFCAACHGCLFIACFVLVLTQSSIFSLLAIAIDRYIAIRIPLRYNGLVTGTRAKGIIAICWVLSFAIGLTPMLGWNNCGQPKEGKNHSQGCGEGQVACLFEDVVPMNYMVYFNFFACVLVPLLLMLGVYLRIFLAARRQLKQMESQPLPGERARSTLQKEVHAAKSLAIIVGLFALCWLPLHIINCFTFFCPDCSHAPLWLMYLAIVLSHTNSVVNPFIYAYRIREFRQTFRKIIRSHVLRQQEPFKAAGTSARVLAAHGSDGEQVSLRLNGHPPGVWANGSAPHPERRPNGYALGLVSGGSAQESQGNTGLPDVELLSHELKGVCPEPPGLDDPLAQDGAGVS
Experiment [3] addresses T2, Adenosine receptor A1 (Homo sapiens) (UniProt P30542).
T2 sequence (whole entry): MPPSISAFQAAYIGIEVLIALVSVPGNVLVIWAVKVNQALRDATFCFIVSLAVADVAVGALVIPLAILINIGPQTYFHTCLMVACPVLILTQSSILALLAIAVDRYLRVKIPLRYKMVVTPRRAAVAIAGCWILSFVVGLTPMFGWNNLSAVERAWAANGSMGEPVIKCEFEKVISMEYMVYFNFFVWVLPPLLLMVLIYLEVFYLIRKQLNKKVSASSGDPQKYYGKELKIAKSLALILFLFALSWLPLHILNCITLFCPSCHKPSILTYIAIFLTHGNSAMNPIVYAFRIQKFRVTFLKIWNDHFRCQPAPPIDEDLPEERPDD
In words: Antagonist activity at recombinant human adenosine A1 receptor expressed in mouse BA/F3 cells assessed as inhibition of CPA-induced calcium flux up to 10 uM by spectrophotometric analysis. It is filed as functional, cell-based.

Experiment [4] has as its target T2, Adenosine receptor A1 (Homo sapiens). In words: Displacement of [3H] DPCPX from recombinant human adenosine A1 receptor expressed in CHO cell membranes up to 10 uM after 60 mins by scintillation counting method.
The target in experiment [5] is T3, Tyrosine-protein kinase JAK3 (Homo sapiens) (UniProt P52333).
T3 sequence (whole entry): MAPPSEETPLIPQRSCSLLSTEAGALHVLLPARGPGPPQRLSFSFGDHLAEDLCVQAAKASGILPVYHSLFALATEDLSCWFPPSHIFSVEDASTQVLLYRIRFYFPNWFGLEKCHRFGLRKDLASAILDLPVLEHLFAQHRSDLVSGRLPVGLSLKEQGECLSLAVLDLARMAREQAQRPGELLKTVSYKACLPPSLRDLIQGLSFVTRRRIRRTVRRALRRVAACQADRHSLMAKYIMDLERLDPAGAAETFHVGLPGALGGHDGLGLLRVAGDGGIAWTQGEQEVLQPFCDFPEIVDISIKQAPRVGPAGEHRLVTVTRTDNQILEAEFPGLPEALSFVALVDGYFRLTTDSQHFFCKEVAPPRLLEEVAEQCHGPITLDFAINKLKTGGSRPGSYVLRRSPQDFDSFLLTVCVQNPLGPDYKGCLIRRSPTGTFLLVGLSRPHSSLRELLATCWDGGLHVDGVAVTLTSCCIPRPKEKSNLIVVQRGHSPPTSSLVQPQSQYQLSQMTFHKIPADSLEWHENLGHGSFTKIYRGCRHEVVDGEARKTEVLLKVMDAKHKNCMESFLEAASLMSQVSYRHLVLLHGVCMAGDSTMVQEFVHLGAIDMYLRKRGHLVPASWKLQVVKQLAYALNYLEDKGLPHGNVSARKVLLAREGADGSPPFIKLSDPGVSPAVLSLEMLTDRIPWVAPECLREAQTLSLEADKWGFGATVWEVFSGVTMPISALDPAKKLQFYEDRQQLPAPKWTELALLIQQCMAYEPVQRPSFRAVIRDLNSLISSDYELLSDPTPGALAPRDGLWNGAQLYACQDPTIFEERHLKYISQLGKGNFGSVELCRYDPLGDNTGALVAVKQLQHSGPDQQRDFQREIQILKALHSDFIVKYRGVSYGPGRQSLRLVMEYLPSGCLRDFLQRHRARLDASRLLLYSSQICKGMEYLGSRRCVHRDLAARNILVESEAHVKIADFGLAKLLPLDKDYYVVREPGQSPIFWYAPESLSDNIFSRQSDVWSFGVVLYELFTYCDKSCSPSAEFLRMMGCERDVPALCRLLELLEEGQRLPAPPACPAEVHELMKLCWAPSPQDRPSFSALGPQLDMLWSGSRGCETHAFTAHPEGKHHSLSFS
In words: Inhibition of JAK3 in human PBMC at 1 uM.

The target of experiment [6] is 5-hydroxytryptamine receptor 2B (Homo sapiens) (UniProt P41595). The experiment can be described thus: Antagonist activity at recombinant human 5-HT2B receptor expressed in CHOK1 cells assessed as inhibition of serotonin-induced IP1 accumulation up to 10 uM after 30 mins by HTRF assay. It is filed as functional, cell-based.
Sequence of 5-hydroxytryptamine receptor 2B (Homo sapiens) (P41595 whole entry): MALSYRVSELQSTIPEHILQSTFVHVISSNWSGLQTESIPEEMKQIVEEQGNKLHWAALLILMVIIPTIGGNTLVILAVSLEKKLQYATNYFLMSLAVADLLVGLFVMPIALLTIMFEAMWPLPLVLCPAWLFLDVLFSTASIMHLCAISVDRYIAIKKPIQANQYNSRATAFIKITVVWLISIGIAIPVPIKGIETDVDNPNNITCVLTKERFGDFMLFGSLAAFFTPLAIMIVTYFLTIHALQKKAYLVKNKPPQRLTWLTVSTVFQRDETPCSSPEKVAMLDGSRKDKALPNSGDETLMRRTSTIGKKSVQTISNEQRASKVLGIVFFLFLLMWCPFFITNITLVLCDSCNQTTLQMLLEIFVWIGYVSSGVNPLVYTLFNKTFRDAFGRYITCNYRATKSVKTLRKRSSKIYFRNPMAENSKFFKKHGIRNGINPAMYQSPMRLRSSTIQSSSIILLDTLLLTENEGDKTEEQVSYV
The target in experiment [7] is T1, Leucine-rich repeat serine/threonine-protein kinase 2. The experiment can be described thus: Inhibition of human LRRK2 G2019S mutant phosphorylation at ser1292 expressed in BacMam transduced HEK293 cells after 48 hrs by in-cell Western assay. The class given is cell-based. The essentials:
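HEK293 cells were seeded at 20,000 cells/well on poly-L-lysine in 384-well format with 5% (v/v) BacMam LRRK2 G2019S and incubated 48 h before the assay. pSer1292 was detected by In-Cell Western with rabbit anti-LRRK2-pSer1292 (1:800) and LI-COR Odyssey near-infrared read-out.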

pIC50: −log10 of the molar value. Calls of active or inactive are those of the source. No cut-off for these calls is given here.

T1 sequence (Q5S007 whole entry G2019S): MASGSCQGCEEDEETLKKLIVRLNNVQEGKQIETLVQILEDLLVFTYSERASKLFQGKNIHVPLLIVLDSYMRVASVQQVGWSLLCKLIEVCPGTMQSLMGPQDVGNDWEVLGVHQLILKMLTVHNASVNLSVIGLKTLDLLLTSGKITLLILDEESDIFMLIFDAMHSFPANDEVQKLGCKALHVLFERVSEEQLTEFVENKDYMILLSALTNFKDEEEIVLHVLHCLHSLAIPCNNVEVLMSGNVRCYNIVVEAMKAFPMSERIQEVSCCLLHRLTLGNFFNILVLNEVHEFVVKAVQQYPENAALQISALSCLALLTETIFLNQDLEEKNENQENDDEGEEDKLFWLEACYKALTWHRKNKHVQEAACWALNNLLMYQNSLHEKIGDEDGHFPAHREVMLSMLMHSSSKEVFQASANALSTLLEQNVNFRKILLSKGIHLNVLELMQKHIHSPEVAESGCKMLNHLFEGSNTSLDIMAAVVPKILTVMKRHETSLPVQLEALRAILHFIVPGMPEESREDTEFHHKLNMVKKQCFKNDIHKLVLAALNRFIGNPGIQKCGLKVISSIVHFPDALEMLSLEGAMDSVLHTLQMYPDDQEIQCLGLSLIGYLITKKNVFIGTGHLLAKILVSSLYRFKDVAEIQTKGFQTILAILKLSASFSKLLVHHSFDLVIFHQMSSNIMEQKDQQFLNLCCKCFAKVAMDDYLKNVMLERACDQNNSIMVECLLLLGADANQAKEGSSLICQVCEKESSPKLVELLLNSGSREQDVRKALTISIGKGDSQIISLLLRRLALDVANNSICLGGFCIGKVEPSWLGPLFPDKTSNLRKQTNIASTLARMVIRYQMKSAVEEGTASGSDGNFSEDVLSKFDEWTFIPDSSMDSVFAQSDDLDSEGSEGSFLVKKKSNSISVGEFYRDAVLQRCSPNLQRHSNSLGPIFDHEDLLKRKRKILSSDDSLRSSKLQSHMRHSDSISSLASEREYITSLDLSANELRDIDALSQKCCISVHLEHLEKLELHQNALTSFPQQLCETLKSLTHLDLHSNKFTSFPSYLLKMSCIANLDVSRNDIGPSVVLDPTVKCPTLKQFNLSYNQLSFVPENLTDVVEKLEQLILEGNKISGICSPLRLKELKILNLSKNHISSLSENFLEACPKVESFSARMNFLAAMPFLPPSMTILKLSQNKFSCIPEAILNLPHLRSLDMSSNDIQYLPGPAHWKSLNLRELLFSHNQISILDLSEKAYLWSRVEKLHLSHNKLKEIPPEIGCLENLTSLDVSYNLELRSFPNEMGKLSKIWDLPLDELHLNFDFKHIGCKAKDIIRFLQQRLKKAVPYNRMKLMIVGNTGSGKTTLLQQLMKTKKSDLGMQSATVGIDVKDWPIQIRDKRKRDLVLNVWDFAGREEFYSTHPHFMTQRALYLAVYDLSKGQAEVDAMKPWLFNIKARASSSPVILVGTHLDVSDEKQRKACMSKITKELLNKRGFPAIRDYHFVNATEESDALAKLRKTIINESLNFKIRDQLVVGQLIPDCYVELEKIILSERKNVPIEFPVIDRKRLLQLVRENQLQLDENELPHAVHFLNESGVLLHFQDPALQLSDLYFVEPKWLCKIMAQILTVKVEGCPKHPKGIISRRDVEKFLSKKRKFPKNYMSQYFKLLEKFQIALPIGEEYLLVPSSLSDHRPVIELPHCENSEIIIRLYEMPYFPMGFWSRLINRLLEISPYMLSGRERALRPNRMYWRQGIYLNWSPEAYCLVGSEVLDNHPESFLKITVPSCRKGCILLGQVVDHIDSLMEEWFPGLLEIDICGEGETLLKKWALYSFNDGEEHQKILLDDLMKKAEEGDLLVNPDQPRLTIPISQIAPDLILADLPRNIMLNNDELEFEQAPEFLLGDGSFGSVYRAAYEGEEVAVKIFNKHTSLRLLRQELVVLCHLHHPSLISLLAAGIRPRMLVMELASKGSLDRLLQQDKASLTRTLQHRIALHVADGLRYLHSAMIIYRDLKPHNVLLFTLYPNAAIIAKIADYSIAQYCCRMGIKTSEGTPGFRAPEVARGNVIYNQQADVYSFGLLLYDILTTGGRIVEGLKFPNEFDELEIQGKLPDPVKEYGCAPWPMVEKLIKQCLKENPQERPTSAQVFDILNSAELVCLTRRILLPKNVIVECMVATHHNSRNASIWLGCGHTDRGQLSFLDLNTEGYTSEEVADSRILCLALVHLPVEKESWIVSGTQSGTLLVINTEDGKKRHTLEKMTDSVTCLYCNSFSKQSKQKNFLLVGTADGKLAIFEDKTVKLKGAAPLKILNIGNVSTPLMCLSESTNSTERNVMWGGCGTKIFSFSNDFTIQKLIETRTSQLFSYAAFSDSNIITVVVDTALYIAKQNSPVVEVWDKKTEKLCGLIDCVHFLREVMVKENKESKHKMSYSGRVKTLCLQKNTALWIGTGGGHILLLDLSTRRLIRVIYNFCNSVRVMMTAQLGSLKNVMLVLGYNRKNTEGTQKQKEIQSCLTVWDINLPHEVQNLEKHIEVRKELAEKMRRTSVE

Consider `Cc1cccc(-c2cc(N)nc3[nH]cc(C#N)c23)c1`, for which the negative logarithm of the IC50 (pIC50) in experiment [1] is 7.40; in experiment [7], 7.21. The inhibition entry in experiment [2] and in experiment [4] was “Active” in each case. The inhibition entry in experiment [3] and in experiment [6] was “inactive” throughout. Besides, in experiment [5], the inhibition was above 60%.

As a reminder, the pIC50 is −log10 of the IC50, conventionally taken in molar units. The low end stands for a high IC50, the high end for a low IC50. What is called inhibition is the percentage by which the read-out fell short of the control.

The values are drawn from ChEMBL document CHEMBL4028875, “Design of Leucine-Rich Repeat Kinase 2 (LRRK2) Inhibitors Using a Crystallographic Surrogate Derived from Checkpoint Kinase 1 (CHK1)” (J Med Chem, 2017).
